The nature of data set [1]: Intrinsic clearance in rat liver microsomes. It is filed as ADME, Microsome. The following applies: read-out: CLH. In outline: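 Intrinsic clearance was measured in human and rat hepatic microsomes to assess oxidative metabolism, with predicted hepatic clearance given in mL/min/kg.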
Data set [2] in a line: Drug uptake in rat hepatic portal vein at 10 mg/kg, po administered as single dose measured at 1 hr. It is filed as ADME, organism-based. More on the design: dose 10 mg/kg, route oral. Particulars: read-out: Drug uptake. In outline: (§1)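 Rats got a single 10 mg/kg oral dose. At a single 1 h time point, brain (ng/g tissue), plasma and hepatic portal vein concentrations were measured, giving brain:plasma and portal vein:plasma ratios. The portal vein:plasma ratio was taken as an indicator of the extent of oxidative metabolism.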

Data set [3] has as its system Plasma. Description: Fraction unbound in human plasma. It is filed as ADME, cell-free. In outline: (§2)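 Plasma protein binding was measured by equilibrium dialysis in human and rat plasma and reported as % unbound.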
Data set [4] is described as follows: Volume of distribution at steady state in rat at 1 mg/kg, iv. It counts as ADME, organism-based. More on the design: dose 1 mg/kg, route intravenous. The following applies: in vivo, read-out: Vdss.
Data set [5] in a line: Drug uptake in rat brain assessed per gram of tissue at 10 mg/kg, po administered as single dose measured at 1 hr. The following applies: read-out: Drug uptake. More on the design: dose 10 mg/kg, route oral. It counts as ADME, organism-based. In short, it runs like this:
as §1

Data set [6] can be described thus: Plasma concentration in rat at 10 mg/kg, po administered as single dose measured at 1 hr. More on the design: dose 10 mg/kg, route oral. It is filed as ADME, organism-based. In short, it runs like this:
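Rats received a single 10 mg/kg oral dose. At 1 h, drug was measured in brain (ng/g), plasma and hepatic portal vein, and brain:plasma and HPV:plasma ratios were calculated.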

In data set [7] the target is Muscarinic acetylcholine receptor M3 (Homo sapiens) (UniProt P20309). The data set is described as follows: Activity at human M3 receptor expressed in CHO cells coexpressing Gqi5 assessed as effect on acetylcholine induced calcium mobilization up to 30 uM incubated for 144 secs prior to acetylcholine addition by Fluo-4-AM staining. It counts as functional, cell-based.
Muscarinic acetylcholine receptor M3 (Homo sapiens), sequence (P20309 whole entry, looked up): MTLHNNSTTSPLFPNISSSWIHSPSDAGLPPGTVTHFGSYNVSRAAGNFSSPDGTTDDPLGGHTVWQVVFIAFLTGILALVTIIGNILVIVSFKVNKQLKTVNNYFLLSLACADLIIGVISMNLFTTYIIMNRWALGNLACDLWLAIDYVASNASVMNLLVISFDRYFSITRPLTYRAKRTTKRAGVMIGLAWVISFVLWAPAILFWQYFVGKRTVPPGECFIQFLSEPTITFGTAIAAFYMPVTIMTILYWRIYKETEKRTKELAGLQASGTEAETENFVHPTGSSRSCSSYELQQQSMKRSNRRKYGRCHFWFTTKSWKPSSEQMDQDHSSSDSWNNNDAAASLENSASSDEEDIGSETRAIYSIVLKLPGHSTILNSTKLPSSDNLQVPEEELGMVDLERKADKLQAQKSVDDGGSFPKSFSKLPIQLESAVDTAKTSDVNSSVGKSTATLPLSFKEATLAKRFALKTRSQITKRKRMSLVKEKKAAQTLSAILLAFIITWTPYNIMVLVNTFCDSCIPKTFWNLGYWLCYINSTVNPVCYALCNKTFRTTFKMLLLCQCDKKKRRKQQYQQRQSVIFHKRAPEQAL

Data set [8] deals with T1, Muscarinic acetylcholine receptor M4 (Homo sapiens) (UniProt P08173).
T1 sequence (whole entry): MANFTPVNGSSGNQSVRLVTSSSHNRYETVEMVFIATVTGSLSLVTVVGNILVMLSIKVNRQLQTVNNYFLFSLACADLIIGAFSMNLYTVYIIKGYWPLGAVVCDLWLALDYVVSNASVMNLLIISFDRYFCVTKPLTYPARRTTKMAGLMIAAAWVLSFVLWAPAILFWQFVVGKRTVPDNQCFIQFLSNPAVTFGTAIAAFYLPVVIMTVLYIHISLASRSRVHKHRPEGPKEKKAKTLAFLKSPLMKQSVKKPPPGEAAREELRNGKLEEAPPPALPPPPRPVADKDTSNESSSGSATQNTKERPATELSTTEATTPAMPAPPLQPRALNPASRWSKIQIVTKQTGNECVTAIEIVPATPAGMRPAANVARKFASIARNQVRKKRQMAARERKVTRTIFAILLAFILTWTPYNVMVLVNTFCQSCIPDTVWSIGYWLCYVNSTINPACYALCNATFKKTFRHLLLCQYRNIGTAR
Description: Positive allosteric modulation of human M4 receptor expressed in CHO-K1 cells coexpressing Gqi5 assessed as potentiation of acetylcholine-mediated calcium mobilization incubated for 144 secs prior to acetylcholine addition by Fluo-4-AM staining relative to acetylcholine. It is filed as functional, cell-based. In short, it runs like this:
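hM4-Gqi5 CHO-K1 cells, plated overnight, loaded with Fluo-4 AM (45 min, 37 °C). Compound (0.3% DMSO final) preincubated 144 s, then ACh EC20 added, and EC80 added 86 s later; 1 mM ACh wells for normalization. Calcium read at 37 °C, normalized to baseline and then to maximal ACh response. EC50 from four-parameter logistic fit; three independent determinations in triplicate.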
(In general: Calcium assays in cells follow changes in intracellular calcium, usually with a dye or a luminescent sensor.)

Data set [9] deals with T2, Muscarinic acetylcholine receptor M1 (Homo sapiens) (UniProt P11229).
T2 sequence (whole entry): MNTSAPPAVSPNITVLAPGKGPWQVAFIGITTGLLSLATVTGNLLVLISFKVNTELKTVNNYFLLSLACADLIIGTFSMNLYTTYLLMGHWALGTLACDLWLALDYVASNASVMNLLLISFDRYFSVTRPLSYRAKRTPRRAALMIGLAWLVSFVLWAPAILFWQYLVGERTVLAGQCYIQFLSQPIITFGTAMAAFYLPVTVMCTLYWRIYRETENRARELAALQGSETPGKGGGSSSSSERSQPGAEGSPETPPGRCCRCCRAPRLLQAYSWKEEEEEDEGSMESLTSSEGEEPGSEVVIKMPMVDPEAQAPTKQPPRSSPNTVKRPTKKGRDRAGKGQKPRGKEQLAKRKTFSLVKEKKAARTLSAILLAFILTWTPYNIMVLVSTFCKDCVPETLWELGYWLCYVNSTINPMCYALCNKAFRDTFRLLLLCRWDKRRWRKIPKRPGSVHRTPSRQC
The data set is described as follows: Activity at human M1 receptor expressed in CHO-K1 cells coexpressing Gqi5 assessed as effect on acetylcholine induced calcium mobilization up to 30 uM incubated for 144 secs prior to acetylcholine addition by Fluo-4-AM staining. It is filed as functional, cell-based.

Data set [10] addresses T3, Muscarinic acetylcholine receptor M2 (Homo sapiens) (UniProt P08172).
T3 sequence (whole entry): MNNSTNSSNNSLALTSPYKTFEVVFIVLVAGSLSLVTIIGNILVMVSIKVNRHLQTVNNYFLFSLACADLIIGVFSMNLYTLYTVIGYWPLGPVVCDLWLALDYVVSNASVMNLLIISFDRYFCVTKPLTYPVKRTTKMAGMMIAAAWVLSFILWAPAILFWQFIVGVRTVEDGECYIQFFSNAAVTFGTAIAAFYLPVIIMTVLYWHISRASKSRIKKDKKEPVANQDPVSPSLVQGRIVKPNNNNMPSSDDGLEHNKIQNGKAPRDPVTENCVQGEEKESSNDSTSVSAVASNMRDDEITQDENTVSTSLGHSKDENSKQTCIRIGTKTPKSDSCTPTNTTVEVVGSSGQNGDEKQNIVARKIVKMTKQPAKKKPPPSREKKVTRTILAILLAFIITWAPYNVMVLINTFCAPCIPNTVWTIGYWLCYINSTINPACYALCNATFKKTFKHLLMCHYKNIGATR
Description: Activity at human M2 receptor expressed in CHO cells coexpressing Gqi5 assessed as effect on acetylcholine induced calcium mobilization up to 30 uM incubated for 144 secs prior to acetylcholine addition by Fluo-4-AM staining. It is filed as functional, cell-based. In outline:
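Off-target mode: CHO-K1 lines stably expressing hM1, hM3 or hM5 (wild-type) or hM2 cotransfected with Gqi5, plated 15,000 cells/well, grown overnight at 37 °C. Fluo-4 AM loading 45 min at 37 °C in HBSS/20 mM HEPES/2.5 mM probenecid. Compound (up to 30 µM, 0.3% DMSO final) added 144 s before ACh. Calcium read kinetically at 37 °C.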

Data set [11] concerns the target T4, Muscarinic acetylcholine receptor M4 (Homo sapiens, UniProt P08173).
T4 sequence (P08173 whole entry): T1 sequence (whole entry)
The data set is described as follows: Positive allosteric modulation of human M4 receptor expressed in CHO-K1 cells coexpressing Gqi5 assessed as potentiation of acetylcholine-mediated calcium mobilization incubated for 144 secs prior to acetylcholine addition by Fluo-4-AM staining. It is filed as functional, cell-based. In outline: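 hM4 stably cotransfected with chimeric Gqi5 in CHO-K1 cells. Cells plated overnight at 37 °C, loaded with Fluo-4 AM for 45 min at 37 °C in HBSS/20 mM HEPES/2.5 mM probenecid. Compound pretreated 144 s (0.3% DMSO final), then EC20 ACh, then EC80 ACh 86 s later; kinetic fluorescence at 37 °C.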

Data set [12] is described as follows: Half life in rat at 1 mg/kg, iv. It counts as ADME, organism-based. More on the design: dose 1 mg/kg, route intravenous. Particulars: in vivo.
Data set [13] can be described thus: Mean residence time in rat at 1 mg/kg, iv. It counts as ADME, organism-based. More on the design: dose 1 mg/kg, route intravenous. Particulars: in vivo.
Data set [14] is described as follows: Plasma clearance in rat at 1mg/kg, iv. It counts as ADME, organism-based.
Data set [15] in a line: AUC in rat at 1 mg/kg, iv. The following applies: plasma. Details: dose 1 mg/kg, route intravenous. It counts as ADME, organism-based.
The test system of data set [16] is Plasma. The data set is described as follows: Fraction unbound in rat plasma. It counts as ADME, cell-free. In outline:
as §2

The target of data set [17] is T5, Muscarinic acetylcholine receptor M5 (Homo sapiens) (UniProt P08912).
T5 sequence (whole entry): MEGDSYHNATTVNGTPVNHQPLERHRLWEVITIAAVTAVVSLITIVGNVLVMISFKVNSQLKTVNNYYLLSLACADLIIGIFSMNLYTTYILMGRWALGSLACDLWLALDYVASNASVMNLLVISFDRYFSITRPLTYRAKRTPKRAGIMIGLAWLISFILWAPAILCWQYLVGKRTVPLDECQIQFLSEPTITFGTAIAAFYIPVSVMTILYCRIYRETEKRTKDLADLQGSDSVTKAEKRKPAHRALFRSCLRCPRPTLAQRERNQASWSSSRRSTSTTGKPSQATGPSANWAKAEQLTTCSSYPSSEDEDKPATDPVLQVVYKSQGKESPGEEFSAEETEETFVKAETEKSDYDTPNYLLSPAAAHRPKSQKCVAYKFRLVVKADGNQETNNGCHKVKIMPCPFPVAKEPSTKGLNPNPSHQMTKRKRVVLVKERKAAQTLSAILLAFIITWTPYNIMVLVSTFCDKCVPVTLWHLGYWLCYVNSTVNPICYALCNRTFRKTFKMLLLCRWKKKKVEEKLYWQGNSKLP
The data set is described as follows: Activity at human M5 receptor expressed in CHO cells coexpressing Gqi5 assessed as effect on acetylcholine induced calcium mobilization up to 30 uM incubated for 144 secs prior to acetylcholine addition by Fluo-4-AM staining. It counts as functional, cell-based.

For the next data set, the system named is Brain. The data set is described as follows: Fraction unbound in rat brain homogenate. It is filed as ADME, tissue-based. In outline: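 Binding was measured in rat brain homogenate and reported as % unbound fraction.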

The source made the active and inactive calls. The calls are words filed in the database; no cut-off is given here.

For `COc1ccc(C)c2sc(NC(=O)c3ccncc3)nc12`, in data set [1], the CLint scaled turned out to be 48.5 mL/min/kg. Further, the values for the concentration at 1 h in data set [2], in data set [5] and in data set [6] were 3070 ng/mL, 3090 ng/g and 3740 ng/mL, respectively. For the same molecule, the Fu is reported as 1% with Plasma [3], 3.2% in the data set with Plasma [16] and 0.9% with Brain. The Vd in [4] amounted to 0.97 L/kg. Moreover, the outcome in [7], in [9], in data set [10] and in [17] was inactive. For the same molecule, the %max in data set [8] was 65.2%. Further, the EC50 – broadly, the concentration at which the effect is half-maximal – in data set [11] is 1290 nM. Further, the half-life (as a rule, the time in which the quantity being followed falls by half) in data set [12] was determined as 0.95 h. The MRT – broadly, the average time that molecules of a dose stay in the body – in data set [13] was 1.42 h. Also, the clearance (commonly a measure of how efficiently the substance is removed, as volume per time) in [14] was determined as 11.5 mL/min/kg. In addition, the AUC (commonly concentration integrated over time) in data set [15] stood at 1440 ng·h/mL.

For the origin of these results see ChEMBL document CHEMBL2057082, “Discovery of N-(4-methoxy-7-methylbenzo[d]thiazol-2-yl)isonicatinamide, ML293, as a novel, selective and brain penetrant positive allosteric modulator of the muscarinic 4 (M4) receptor” (Bioorg Med Chem Lett, 2012).
